The results in this text go back to ChEMBL document CHEMBL4513216, “Probing the Open Global Health Chemical Diversity Library for Multistage-Active Starting Points for Next-Generation Antimalarials” (ACS Infect Dis, 2020).

This data set in a line: Toxicity liver stage against HepG2, at 10uM. Type of data set: cell-based. Particulars: human, HepG2-A16-CD81EGFP cells; read-out: INHIBITION
Also noted: test concentration 10 uM, cell line HepG2-A16-CD81EGFP. The method, boiled down: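 Uninfected HepG2-A16-CD81EGFP cells, 3 × 10^3 per well, 1536-well, plated on prespotted compound at 10 μM final, parasite-free screening media added to match infected plates; puromycin 10 μM positive, DMSO 0.5% negative; run in parallel with 48 h PbLuc assay at 37 °C, 5% CO2; viability by CellTiter-Glo luminescence, normalized to controls.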
Regarding `COc1ccc(Cl)cc1-c1nc(N)nc(N(C)C)n1`, the cytotoxicity at 10 µM was -4.01%.
With `CC1CCCN(Cc2coc(-c3cccc(F)c3)n2)C1` (configuration not stated) the figure was -16.7%; with `CC(=O)Nc1ccc(C(=O)NCCCn2cccc2)cc1`, -2.66%; with `COC1(CNC(=O)NCc2ccccc2)CCSC1` (configuration not stated), -2.42%.
The figure for `O=S(=O)(NCCn1ccc(-c2cccs2)n1)C1CC1` is -0.297%; for `CC(C)CN1C[C@@H]2CN(S(=O)(=O)c3cccs3)C[C@@H]2C1=O` it is 4.09%.
The figure for `COCCN1C(=O)CCC12CCCN(C(=O)NC(C)C)CC2` (configuration not stated) is 1.32%.
Consider `Cc1ccc(CN2C[C@H]3C[C@H](C(=O)NCC4CC4)N(C)[C@H]3C2)o1`, for which the cytotoxicity at 10 µM is -3.13%.
With `CCOCC1COCCC12CCN(C(=O)CS(C)(=O)=O)CC2` (configuration not stated) the figure was -1.99%.
With `c1cnc(NCc2noc3c2CN(C2CCOC2)CC3)nc1` (configuration not stated) the figure was -3.71%; with `O=C(CSC1CCc2ccccc2NC1=O)NCCc1ccco1` (configuration not stated), -13%.
With `CC(C)(C)NC(=O)COc1ccc(CNCCOc2ccccn2)cc1` the figure was -3.76%.
On to `O=C1CN([C@@H]2CC[C@@H](NS(=O)(=O)c3ccccc3F)[C@H]2O)CCN1`, for which the cytotoxicity at 10 µM is 1.06%.
The figure for `CCc1cc(O)n2nc(C3CCCN3C(=O)c3ccccn3)cc2n1` (configuration not stated) is -0.805%; for `Cc1cc(C(=O)NC(C)Cc2cccc(Cl)c2)n(C)n1` (configuration not stated) it is 10.9%.
With `CC(c1nc(C2CC2)no1)N1CCN(CCn2ccccc2=O)CC1` (configuration not stated) the figure was 25.8%.
The figure for `N#CCSCC(=O)NCC1CCCCC1` is 8.32%; for `O=C(NCC1CCS(=O)(=O)C1)c1ccc(NC(=O)c2ccco2)cc1` (configuration not stated) it is 3.25%.
Take `CCS(=O)(=O)CCSc1ccc(Cl)cc1`: the cytotoxicity at 10 µM was -1.13%.
The figure for `CCCN(C(=O)CN1CCn2c(nnc2C2CC2)C1)C1=CCCCC1` is 6.19%.
With `CC(C)NC(=O)Nc1ccccc1CN1CCOCC1` the figure was 4.89%; with `O=C(Nc1ccnc(OC2CCOC2)c1)c1cccs1` (configuration not stated), 5.42%; with `Cc1nn(CC(O)CN2CCc3ccccc3C2)c(=O)c2ccccc12` (configuration not stated), 11.1%.
With `CC(NC(=O)NCc1cscn1)c1ccc(N2CCOCC2)cc1` (configuration not stated), the cytotoxicity at 10 µM was -0.736%.
With `COc1ccccc1NCC(=O)NCc1ccc(-c2ccn[nH]2)cc1` the figure was -1.99%; with `NC(=O)C1CCN(C(=O)c2ccccc2OCc2ccncc2)CC1`, 1.02%.
The figure for `CS(=O)(=O)NCc1ccc(NC(=O)CC2=CCCCC2)cc1` is -2.48%; for `CN(CC(F)(F)F)C(=O)CNC(=O)N1CCCC(C(F)(F)F)C1` (configuration not stated) it is 0.601%.
With `O=C(Cc1cccc(F)c1)NC1CCCc2cn[nH]c21` (configuration not stated) the figure was 16.5%.
In the case of `Cn1nccc1NC(=O)CN1CCc2sccc2C1`, the cytotoxicity at 10 µM was 1.09%.
The figure for `Cc1ccc(C2CSCCN2C(=O)C2=CCCC2)o1` (configuration not stated) is -6.12%.
Regarding `Cn1cc(-c2csc(CN3CCOCC3)n2)cn1`, the cytotoxicity at 10 µM is -11.4%.
With `COC[C@@]12CCC[C@@H]1CN(C(=O)N1CCCC1)C2` the figure was 7.9%; with `COCCC(=O)N1CC[C@@H]2O[C@@H](C)C[C@H]2C1`, -2.78%.
On to `Cc1occc1C(=O)N1CC[C@@H](N2CCOCC2)[C@@H]1Cc1ccccc1`, for which the cytotoxicity at 10 µM is -4.09%.
In the case of `CCN(C)c1ncnc2c1CCN(Cc1ccoc1)CC2`, the cytotoxicity at 10 µM was -0.439%.
The figure for `OCCCN1CCc2[nH]nc(C(c3ccccc3)c3ccccc3)c2C1` is -0.869%.
Take `Cn1ccc2c(-c3cc(N)nc(N4CCOCC4)n3)ccnc21`: the cytotoxicity at 10 µM was -3.67%.
With `COc1ccc2nc(CNC(=O)C3CC4(CCNCC4)CN3C)[nH]c2c1` (configuration not stated) the figure was 0.488%; with `Cc1ccc2nc(C)c(C)c(C(=O)N3CCN(c4nccs4)CC3)c2c1`, 3.96%.
With `CN(C)c1ccccc1C(=O)N1CCCC(c2ccc(C(=O)O)cc2)C1` (configuration not stated) the figure was 16.2%; with `c1ccc(Cc2noc(-c3ccc(NCC4CCCOC4)nc3)n2)cc1` (configuration not stated), -1.05%; with `Cc1nsc(NC(=O)NC2(CN3CCOCC3)CCCCC2)n1`, -3.82%.
The figure for `CCCc1nccn1-c1cccc(C(C)O)c1` (configuration not stated) is 5.82%; for `CN(C)S(=O)(=O)N1CC[C@]2(O)CCN(Cc3cccc(F)c3)C[C@@H]2C1` it is -5.16%; for `N#Cc1cccc(N2CCCC3(CCC(=O)N(C4CCCC4)C3)C2)n1` (configuration not stated) it is -0.0436%.
On to `CN(C)CC(C)(C)Cn1cnc(-c2ccccc2)c1-c1ncc[nH]1`, for which the cytotoxicity at 10 µM stood at 9.21%.
The figure for `O=C(NCc1cccnc1N1CCCC(O)C1)c1ccc2[nH]nnc2c1` (configuration not stated) is 11.4%; for `Cc1ccc(C(=O)NCCC(C)C)cc1NS(C)(=O)=O` it is 10.9%; for `CCc1ccc(CN2CCC(CNS(=O)(=O)C3CC3)C2)nc1` (configuration not stated) it is -4.69%.
The figure for `Cc1nc2c(cc1C(=O)Nc1ccccc1Cl)c(=O)n(C)c(=O)n2C` is -5.06%; for `CCCc1cc(C(=O)N2C[C@@H](C)[C@](O)(C3CCC3)C2)[nH]n1` it is 10.1%; for `CCn1nc(C)c(CCNC(=O)C2CCCN(CC(N)=O)C2)c1C` (configuration not stated) it is -11.8%.
With `Cc1ccc(NC(=O)C2=CN=S=N2)cc1` the figure was 3.51%; with `Cc1nnc2n1CCN(C(=O)c1cc(Br)c(Cl)[nH]1)C2`, -12.7%; with `COc1ccc(CNC(C)c2ccc3[nH]c(=O)[nH]c3c2)cc1` (configuration not stated), -5.04%.
With `COc1ccc(C)cc1CNCc1ccc(-n2nc(C)cc2C)nc1`, the cytotoxicity at 10 µM turned out to be 0.813%.
Turning to `CC(O)CN1CCN(Cc2nnc(C3CC3)o2)CC1` (configuration not stated), the cytotoxicity at 10 µM is -10%.
The figure for `CC(C)(C)c1cnc(CN2CCCC2Cn2cccn2)o1` (configuration not stated) is -9.6%; for `Cn1c(C2CC2)nc2c1CCN(CCOc1ccc(C#N)cc1)C2` it is -9.39%.
In the case of `COC(=O)C(c1cc(F)ccc1F)N(C)C(=O)c1cccnc1O` (configuration not stated), the cytotoxicity at 10 µM was -0.289%.
With `CCc1nccn1C1CCCN(C(=O)c2csc(COC)n2)C1` (configuration not stated) the figure was -8.11%; with `CCn1cc(C(=O)NCc2csc(Br)c2)cn1`, 4.84%.
In the case of `Cc1oc(C)c(C(=O)N2CCCN(Cc3cscn3)CC2)c1C`, the cytotoxicity at 10 µM was 6.88%.
Consider `CCOC1COC2(CCN(Cc3cccnc3OC)CC2)C1` (configuration not stated), for which the cytotoxicity at 10 µM was -2.47%.
The figure for `Cc1ccc(CN2CCc3[nH]nc(C(=O)N4CCNC(=O)C4)c3C2)s1` is 12%; for `CC[C@@H]1N(Cc2ccncc2)CCC[C@]12CCC(=O)N2C` it is 10.5%.
With `COCC1CN(Cc2ccc(OC)cc2)Cc2nnn(CC3CC3)c21` (configuration not stated) the figure was -2.47%; with `CC(C)c1nn(C)c(Cl)c1CNCc1ccc(N(C)C)nc1`, -13.6%.
The figure for `CC(C)CN1CCC(N2CCC(C(=O)N(C)C)CC2)CC1` is 16.9%; for `COc1ccc(CC(=O)N2C[C@H]3CN(Cc4ccccn4)C[C@H]3C2)cc1` it is 3.5%.
Regarding `c1ccc(N2CC3(CCN(Cc4cccnc4)C3)C2)nc1`, the cytotoxicity at 10 µM was 1.11%.
